sdo1 growth = compounds rescuing growth of sdo1-depleted yeast, bone marrow failure model. S. cerevisiae sdo1-depleted JHY4D growth rescue, OD600 30 h; active compounds read high; pdr5 snq2 efflux-pump mutant strain. z-score at 10 µM. hit rate 0.21% among 140,000. AID 817;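 active means z-score above 3 at both the 24 hr and the 30 hr optical density reads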;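 further: z-score against mean and SD of all compound wells on the same plate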
Yeast lifespan up = extends the lifespan of yeast; S. cerevisiae growth with nicotinamide, OD615; deaD strain in restrictive glucose medium; inhibition of the nicotinamide effect, % at 10 µM; hit rate 0.68% among 130,000;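 active means inhibition above a set limit, placed 3 SD over the median of all compounds, cut at about 26% in these data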;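 further: 0% = nicotinamide-treated wells and 100% = cells grown without nicotinamide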
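System: DeaD-strain S. cerevisiae / Buffer or medium: CSMM-D, restrictive glucose (dextrose) synthetic minimal medium / Probe or stimulus: nicotinamide, 1.5 mM, co-present with compound / Compound: one concentration, 10 µM, DMSO 0.25% / Incubation: 48 h compound exposure at 30 °C, humidified / Technique: optical density (absorbance) at 615 nm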
Measles CPE = protection of cells from measles virus; Measles virus-infected cells, CPE protection, absorbance; protection (pct of control), % at 4 µM; hit rate 1.5% among 140,000; AID 841; in the data active means protection mostly above about 24%, no sharp cut-off; inactive means mostly below about 26%
RAM inhibit = inhibitors of the yeast RAM network; S. cerevisiae dse1pr::URA3 reporter, 5-FOA growth OD615, 2 d; analog-sensitive cbk1-as2 kinase mutant strain; inhibition, % at 50 µM; hit rate 1.8% among 190,000; AID 868;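 active means inhibition above a set limit, 3 SD over mean compound inhibition, cut at about 8.4% in these data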;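 further: 0% = DMSO-only wells with no growth and 100% = 10 µM 1-NA-PP1 full growth; inhibition rescues growth on 5-FOA so higher OD means more RAM inhibition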
Yeast growth inh = reduces growth of yeast BB579 in restrictive medium; S. cerevisiae BB579 growth, OD615, 48 h; inhibition, % at 10 µM; hit rate 0.51% among 140,000;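 active means inhibition above a set limit, 3 SD over the mean compound inhibition, cut at about 44% in these data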
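System: DeaD yeast strain BB579; buffer or medium: CSMM-D dextrose restrictive medium; technique: OD at 615 nm; schedule: 4 h cell preincubation, 48 h compound exposure, 30 °C humidified; doses: single 10 µM dose; controls: amphotericin B 10 µg/mL, positive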
Starred values were filed as active, the others as inactive; nt = not tested or not shown; + = active, no number. The list is not random: actives were taken first. Their share in the collection is about 3.8%.

SMILES	sdo1 growth	Yeast lifespan up	Measles CPE	RAM inhibit	Yeast growth inh
C=CC[n+]1c(-c2ccc(Cl)cc2Cl)csc1Nc1ccc(NC(C)=O)cc1	nt	nt	nt	-1	nt
COc1ccc(N(CC(=O)NCc2ccncc2)S(=O)(=O)c2ccccc2[N+](=O)[O-])c(OC)c1	nt	nt	nt	1	nt
COc1ccc(OC)c(C2C(C(=O)Nc3cccnc3)=C(C)NC3=C2C(=O)CCC3)c1 (centres undefined)	1.1	-17	18	2	-12
CC(=O)OC1=C(C#N)Cn2ccc3cccc1c32	1.6	35	57*	1	-65
COc1ccc([N+](=O)[O-])cc1NC(=O)CSc1ccc2ccccc2c1	0.16	1	7	8.4*	-27
COC(=O)c1cccc(NC(=S)Nc2cc(Cl)ccc2OC)c1	nt	nt	nt	0	nt
COc1ccc(C(=O)CSc2ncn[nH]2)cc1OC	0.42	-2	48*	0	-31
COc1cc(/C=C/C(=O)NCCn2c(C)cc3ccccc32)cc(OC)c1OC	0.34	-3	4	9.7*	-16
Cc1cccc(-c2noc(CCCC(=O)Nc3cccnc3)n2)c1	0.42	-24	+	1	-45
CSC1=C(C#N)C(c2ccccc2Cl)C2=C(N1)c1ccccc1C2=O (centres undefined)	-0.55	28*	10	3	-21
CCN(C(=O)COC(=O)/C=C/c1c(C)nn(Cc2ccc(C)cc2)c1C)C1CCS(=O)(=O)C1 (centres undefined)	nt	nt	nt	-1	nt
N#Cc1ccc(OCC(=O)NCCc2ccccn2)cc1	0.67	46*	17	2	-26
O=C(NCCO)Nc1ccc(Cl)cc1	nt	nt	nt	1	nt
CC(=O)c1c(OC(=O)c2ccco2)c2ccccc2n1C	0.26	-8	14	4	-39
O=C(CCc1ccccc1)Nc1ccc(NC(=O)c2ccco2)nc1	-0.36	-33	25*	2	6
CCOC(=O)c1c(NC(=O)C(Sc2ccccc2)c2ccccc2)sc(C(=O)N(C)C)c1C (centres undefined)	0.4	3	2	10*	-21
COc1cc(OC)cc(-n2nnnc2SCC(=O)N2CCCc3ccccc32)c1	-1.1	-33	9	8.9*	-22
CCC1(C)CC(c2csc(N)n2)CCO1 (centres undefined)	0.7	10	65*	0	5
CCN1CCN(c2nc(S(=O)(=O)c3ccc(C)cc3)c(Cl)s2)CC1	nt	nt	nt	1	nt
COc1ccc([N+](=O)[O-])cc1NC(=O)CSc1nc(C)cc(C)n1	0.28	-1	2	2	-34
CCc1ccc(NC(=O)N(CCOC)C2CCN(C(C)=O)CC2)cc1	-0.93	-9	65*	1	20
CCc1ccccc1NC(=S)N(CCCN(C)C)Cc1cc2cc3c(cc2[nH]c1=O)OCO3	nt	nt	nt	0	nt
O=[N+]([O-])c1c(C(Cl)Cl)nn(-c2ccccc2)c1N1CCCC1	-2.4	45*	nt	0	-43
CCOC(=O)CSc1nnc(CNC(=O)c2ccco2)n1C	1.1	3	19	0	-1
COc1ccc([N+](=O)[O-])cc1NC(=O)C(C)Sc1ccc(C)cc1 (centres undefined)	-0.79	-6	4	9.2*	1
SMILES	sdo1 growth	Yeast lifespan up	Measles CPE	RAM inhibit	Yeast growth inh
COc1cccc(-n2c(Cc3cc(=O)[nH]c(=O)[nH]3)nnc2SCC(=O)NC2CCCC2)c1	0.83	-5	50*	1	-7
COc1ccc2c(C)cc(Sc3nnnn3-c3ccccc3)nc2c1	-1.2	-3	53*	3	2
O=C1[C@H]2[C@@H](C(=O)N1c1cccc3ccccc13)C1(C(=O)c3ccccc3C1=O)N1CCC[C@@H]21	-0.19	2	5	2	-31
CCOC(=O)c1cc2occc2n1CCCN1C(=O)c2ccccc2C1=O	-0.36	-12	5	9.2*	-42
O=C(CSc1nncs1)Nc1ccc(Cl)cn1	1.1	-4	14	2	-23
CC(C)(C)N=Cc1cc(-c2ccccc2)sc1O	0.54	-6	41*	3	7
COc1ccc(CSc2nnnn2-c2ccccc2)cc1	-0.06	-6	22	2	-33
Cc1ccc(NC(=O)CCC(=O)NNC(=O)c2ccco2)c(C)c1	-0.88	-7	25*	-1	-3
Cc1nc(SCC(=O)Nc2c(C)nn(C)c2C)c2cnn(-c3ccccc3)c2n1	0.49	-10	48*	0	-18
CCOC(=O)c1cc(C)nn1-c1nc(Cl)cc(OC)n1	0.81	-4	9	0	16
CC(C)CNC(=S)Nc1ccc(Oc2ccccc2)cc1	-1.1	-1	7	3	11
O=S(=O)(Cc1ccc(Cl)cc1)c1ncc(CO)n1Cc1ccccc1	nt	nt	nt	-1	nt
Cc1ccc(SCc2ccc(C(=O)Nc3ccccc3C(=O)NC(C)C)cc2)cc1	-0.66	5	nt	9.1*	-39
CC(=O)NC(CCS(C)(=O)=O)C(=O)Nc1ccc2c(c1)OCO2 (centres undefined)	0.48	9	19	2	44*
Cn1c(O)c(N=NC(=O)c2cccc(S(=O)(=O)N3CCCCC3)c2)c2ccccc21	-0.64	3	13	8.9*	-37
COc1cccc(-n2nnnc2SCC(=O)N2CCCc3ccccc32)c1	-1.6	3	18	3	-44
CC(C)CCn1c(=O)c2ccccc2n2c(CN3CCOCC3)nnc12	nt	nt	nt	0	nt
COc1cc(CCN2C(=O)N[C@@H](CCc3ccccc3)C(C(C)=O)=C2C)cc(OC)c1OC	1.1	0	29*	0	-2
COC(=O)C1CCN(C(=O)c2sc3nc(-c4ccc(F)cc4)cn3c2C)CC1	-0.94	-29	39*	2	-8
Clc1ccc(SCCCCN2CCNCC2)cc1	-0.45	-6	10	-1	13
CCCCOc1ccc(-c2nnn(CC(=O)Nc3ncc(CC(=O)OCC)s3)n2)cc1	-1.9	-2	23	9.3*	-68
CCc1nnc(NS(=O)(=O)c2ccc(N3C(=O)c4ccc(C(=O)O)cc4C3=O)cc2)s1	nt	nt	nt	5	nt
CC(=O)Nc1ccc2c(c1)nc1n2CCN(C2CCCCC2)C1	nt	nt	nt	1	nt
Cc1ccc2[nH]c(=O)c(CN(CC3CCCO3)C(=S)Nc3ccccc3)cc2c1 (centres undefined)	-1.1	-3	3	4	-28
CC(C)(C)c1nnc(N/N=C/c2ccc(Br)cc2)n(N)c1=O	-0.41	-2	19	2	-21
SMILES	sdo1 growth	Yeast lifespan up	Measles CPE	RAM inhibit	Yeast growth inh
O=c1c2ccccc2nnn1CSc1nnc2sc3ccccc3n12	0.23	12	41*	4	-32
COc1ccc(Cl)cc1NC(=O)COC(=O)c1cc(NS(=O)(=O)c2cccs2)ccc1O	-0.57	3	6	11*	-49
O=c1c2ccccc2nnn1Cc1ccccc1Cl	nt	nt	nt	2	nt
CCCn1c2c(c(O)c(C(=O)NC)c1=O)CCCC2	0.38	-17	4	0	-43
Cc1nn(-c2ccccc2)c(Cl)c1/C=C1\SC(=S)N(C)C1=O	-1.1	-3	10	8.4*	-21
CCc1cccc(C)c1NC(=S)NCCc1c(C)[nH]c2ccc(C)cc12	-1.8	2	10	7	45*
COC(=O)c1cc(OC)c(OC)cc1NC(=S)Nc1cccc(C(C)=O)c1	0.57	40*	22	1	-20
